FXN GAA850 act: increases GAA850 frataxin promoter reporter activity | HEK293 lucGAA850 FXN promoter luciferase reporter, 24 h; percent of 10 µM SAHA response | activation, % at 6 µM | hit rate 0.56% among 360,000;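 active means activation above the average of all compounds screened plus 3 SD, cutoff fixed separately per campaign, cut at about 7.5% in these data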
APJ ag: agonists of human APJ apelin receptor; P35414; CHO-K1 APJ PathHunter beta-arrestin, luminescence; 0% DMSO wells, 100% apelin; activation, % at 20 µM; hit rate 0.11% among 330,000; AID 2520;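 active means activation more than six SD over the plate average, tested at 20 µM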
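Incubation: overnight seeding, 90 min compound at 25 °C, 1 h detection; test system: PathHunter CHO-K1 APJ (AGTRL-1) beta-arrestin reporter cells; amount: 1000 cells/well; doses: one dose, 20 µM compound, 1% DMSO; measured by: beta-gal luminescence; measure: agonist-driven arrestin binding to APJ; benchmarks: negative DMSO alone, positive Apelin-13 at 10 nM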
EBI2 block: blocks human EBI2 receptor beta-arrestin signaling; P32249; EBI2 beta-arrestin recruitment, luminescence, 7a,25-OHC stimulated; inhibition, % at 5 µM; hit rate 0.81% among 360,000; AID 651636; in the data active means inhibition above about 38%;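 further: enzyme fragment complementation signal reports receptor beta-arrestin coupling in cells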
CCR6 antag: antagonists of human CCR6 receptor. P51684. CHO-K1 CCR6 PathHunter beta-arrestin, luminescence, CCL20-stimulated. inhibition, % at 20 µM. hit rate 0.49% among 340,000. AID 493098;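 active means compounds whose inhibition of the agonist-driven luminescence signal at 20 µM reaches about 50%, limit read from the data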;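 further: cells stimulated with CCL20 at 14 nM final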
Target sequence (P51684 whole entry, looked up): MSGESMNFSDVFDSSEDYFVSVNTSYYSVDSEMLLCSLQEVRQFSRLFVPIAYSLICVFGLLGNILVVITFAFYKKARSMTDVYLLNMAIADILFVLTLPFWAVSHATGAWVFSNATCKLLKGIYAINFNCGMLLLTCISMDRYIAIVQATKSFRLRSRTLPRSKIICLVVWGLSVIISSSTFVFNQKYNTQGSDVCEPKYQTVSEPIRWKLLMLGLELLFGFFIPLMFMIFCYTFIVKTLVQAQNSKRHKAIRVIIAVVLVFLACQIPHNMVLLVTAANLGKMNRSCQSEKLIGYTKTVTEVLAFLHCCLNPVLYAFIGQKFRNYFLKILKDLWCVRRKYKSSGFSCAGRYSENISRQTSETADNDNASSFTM
CXCR6 block: inhibitors of human CXCR6 receptor | inhibition, % at 20 µM | AID 602244 | hit rate 0.36% among 360,000 | CHO-K1 PathHunter CXCR6 beta-arrestin, luminescence | O00574; in the data active means inhibition above about 34%, passing the limit was not always enough;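 further: antagonist mode with CXCL16 agonist at 10 nM final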
Target sequence (O00574 whole entry, looked up): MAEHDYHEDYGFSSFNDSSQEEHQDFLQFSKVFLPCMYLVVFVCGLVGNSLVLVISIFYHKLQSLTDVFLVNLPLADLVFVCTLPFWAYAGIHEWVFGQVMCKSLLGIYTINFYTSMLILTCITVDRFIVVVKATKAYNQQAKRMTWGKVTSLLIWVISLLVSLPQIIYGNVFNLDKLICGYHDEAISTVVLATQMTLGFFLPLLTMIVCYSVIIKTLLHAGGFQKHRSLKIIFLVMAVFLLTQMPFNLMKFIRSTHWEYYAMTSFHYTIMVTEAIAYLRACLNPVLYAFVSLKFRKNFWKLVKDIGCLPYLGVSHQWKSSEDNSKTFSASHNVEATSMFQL
APJ antag: APJ receptor antagonism; CHO-K1 APJ beta-arrestin complementation, luminescence; hit rate 0.32% among 330,000; P35414; inhibition, % at 20 µM;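 active means inhibition above about 40% at 20 µM, limit read from the data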;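 further: cells challenged with 10 nM apelin-13 agonist together with compound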
APJ antag conf: confirmation of human APJ apelin receptor antagonists | shares compounds with APJ antag | APJ beta-arrestin recruitment, luminescence, antagonist mode | inhibition, % at 20 µM | hit rate 66% among 950 | AID 2766; in the data active means inhibition above about 50%
GAA30 FXN cntr: activates GAA30 frataxin promoter, counter-screen for GAA850 activators. shares compounds with FXN GAA850 act. activation, % at 6 µM. HEK293 lucGAA30 FXN promoter luciferase, 24 h; DMSO = 0%, 5 µM ipriflavone = 100%. AID 588350. hit rate 66% among 1,900;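 active means mean activation above the mean of solvent-only control wells plus 3 SD, cut at about 22% in these data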;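 further: counterscreen of GAA850 promoter hits where activity marks nonselective or luminescence artifacts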
FXN GAA850 conf: confirmation of GAA850 frataxin (FXN) promoter activators; activation, % at 6 µM; AID 588351; shares compounds with FXN GAA850 act; hit rate 86% among 1,900; HEK293 lucGAA850 FXN promoter luciferase reporter, 24 h; 100% = activation by SAHA;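 active means mean activation above a set limit taken from the primary screen, cut at about 8% in these data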
CXCR6 antag conf: confirmation of human CXCR6 receptor antagonists | hit rate 65% among 700 | shares compounds with CXCR6 block | inhibition, % at 20 µM | CHO-K1 CXCR6 PathHunter beta-arrestin, luminescence;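 active means mean inhibition over four retests above 40%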;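 further: receptor stimulated with 10 nM CXCL16 agonist; beta-galactosidase fragment complementation upon beta-arrestin recruitment to receptor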
Of the large screens only hits and unclear results are named; the others gave an inactive call (follow-up assays come after a bar, where shown). Most compounds without a hit are left out; they make up all but 2% or so of the library.

C=CCC1(CCCCC)C(=O)NC(=S)NC1=O	none (no result: APJ ag, APJ antag)
N#Cc1cn(C2OC(CO)C(O)C2O)c2ncnc(N)c12 (configuration not stated)	FXN GAA850 act 14 (no result: APJ ag, APJ antag) | GAA30 FXN cntr 48 | FXN GAA850 conf inactive
CN1C(=O)/C(=C/c2ccc(N3CCCCCC3)o2)C(=O)NC1=S	FXN GAA850 act 9.9 | GAA30 FXN cntr 100 | FXN GAA850 conf 47
COC(=O)N1Cc2ccccc2-n2nncc2C1	none (no result: APJ ag, CCR6 antag, APJ antag)
COC1/C=C/C=C(\C)Cc2cc(O)c(Cl)c(c2)N(C)C(=O)CC(OC(=O)C(C)C)C2(C)OC2C(C)C2CC1(O)NC(=O)O2 (configuration not stated)	FXN GAA850 act 19 (no result: APJ ag, APJ antag) | GAA30 FXN cntr inactive | FXN GAA850 conf 21
[Cl][Pt+2][Cl].[NH-]C1CCCCC1[NH-] (configuration not stated)	none
COc1cccc(CNCCc2c[nH]c3ccccc23)c1OC	none
COc1ccc(CNC(=O)CCC(=O)N2C[C@H]3C[C@H](C2)c2cccc(=O)n2C3)cc1	none
N/C(=N\[N+](=O)[O-])N1CCN(C(=O)Oc2ccccc2)CC1	none
C#C[C@]1(O)CC[C@H]2[C@@H]3CCC4=Cc5nc6nc7ccccc7n6cc5C[C@]4(C)[C@H]3CC[C@@]21C	none
c1cncc(C2Nc3cccc4cccc(c34)N2)c1	FXN GAA850 act 12 | GAA30 FXN cntr 26 | FXN GAA850 conf inactive
COc1ccc(-n2c(O)c(C=NCCN(C)C)c(=O)[nH]c2=O)cc1	none
O=C1NC(=O)N(Cc2ccccc2)C(=O)/C1=C\C=C\c1ccco1	FXN GAA850 act 13 | GAA30 FXN cntr inactive | FXN GAA850 conf 31
Cn1cccc1/C=C1\C(=O)NC(=O)N(Cc2ccco2)C1=O	none (no result: APJ ag, APJ antag)
C[C@H]1[C@@H](OS(=O)(=O)O)C[C@@H]2C[C@H]([C@@H](O)c3cc(=O)[nH]c(=O)[nH]3)NC3=NC[C@H]1N32	none (no result: APJ ag, APJ antag)
O=[N+]([O-])c1ccc(O)c([N+](=O)[O-])c1	none
O=C1C=C2C=C[C@@H]3CC2(O1)[C@H]1CCCCN31	FXN GAA850 act 8.1 | GAA30 FXN cntr 36 | FXN GAA850 conf 14
Cc1ccc(N2C(=O)NC(=O)/C(=C\C=C\c3ccco3)C2=O)cc1	FXN GAA850 act 8.0 | GAA30 FXN cntr inactive | FXN GAA850 conf 20
Clc1ccc(C(c2ccc(Cl)cc2)n2cc[n+](CC(OCc3ccc(Cl)cc3Cl)c3ccc(Cl)cc3Cl)c2)cc1 (configuration not stated)	none
CC(C)(O)C(=O)Nc1ccc([N+](=O)[O-])c(C(F)(F)F)c1	FXN GAA850 act 12 | GAA30 FXN cntr inactive | FXN GAA850 conf inactive
Cc1ccc(N2C(=O)NC(=O)/C(=C\C=C\c3ccco3)C2=O)cc1C	FXN GAA850 act 8.4 (no result: APJ ag, APJ antag) | GAA30 FXN cntr inactive | FXN GAA850 conf inactive
COc1cc(/C=C/[N+](=O)[O-])ccc1OC(=O)c1cccnc1	CCR6 antag 82, CXCR6 block 57, APJ antag 59 | APJ antag conf 72 | CXCR6 antag conf 63
COc1ccc(CNCCc2c[nH]c3ccccc23)c(OC)c1OC	FXN GAA850 act 8.1 | GAA30 FXN cntr inactive | FXN GAA850 conf 8.7
CCNC(=O)[C@H]1O[C@@H](n2cnc3c(N)ncnc32)[C@H](O)[C@@H]1O	FXN GAA850 act 8.6 | GAA30 FXN cntr 35 | FXN GAA850 conf 18
C[N+]1(C)C2CC(OC(=O)[C@H](CO)c3ccccc3)CC1C1OC12 (some centres not stated)	none
CN1C(=O)/C(=C\c2ccc(N3CCCCC3)o2)C(=O)NC1=S	none
COc1ccc(CCn2c(O)c(C=NCc3cccnc3)c(=O)[nH]c2=O)cc1OC	none
C/C(=N\N1CCCCC1c1cccnc1)c1c(O)n(C2CCCCC2)c(=S)[nH]c1=O (configuration not stated)	FXN GAA850 act 8.2 | GAA30 FXN cntr inactive | FXN GAA850 conf 17
Cc1cccc(N2C(=O)NC(=O)/C(=C\C=C\c3ccco3)C2=O)c1	none
O=C1NC(=O)N(Cc2ccco2)C(=O)/C1=C/C=C/c1ccco1	FXN GAA850 act 10 | GAA30 FXN cntr inactive | FXN GAA850 conf 26
C=C[C@@H]1C2=CCOC(=O)C2=CO[C@H]1O[C@@H]1O[C@H](CO)[C@@H](O)[C@H](O)[C@H]1O	none
C=C1C(C)C2C(Cc3ccccc3)NC(=O)C23C(OC(C)=O)C=CC(C)(O)CC(C)CC=CC3C1O (configuration not stated)	FXN GAA850 act 7.6 (no result: APJ ag, APJ antag) | GAA30 FXN cntr inactive | FXN GAA850 conf 23
COc1cc2c(cc1OC)CN(c1ccc([N+](=O)[O-])c(C(F)(F)F)c1)CC2	none
CCCC/C(C)=C/[C@@H](NP(=O)(c1ccccc1)c1ccccc1)c1ccccc1	FXN GAA850 act 9.2 | GAA30 FXN cntr inactive | FXN GAA850 conf inactive
COc1ccc(C2CC(c3c(O)n(CCc4ccccc4)c(=O)[nH]c3=O)=NN2)cc1OC (configuration not stated)	CCR6 antag 104, CXCR6 block 90 | CXCR6 antag conf 104
CN(C)C1C(=O)C(C(N)=O)=C(O)C2(O)C(=O)C3=C(O)c4c(O)cccc4C(C)(O)C3C(O)C12 (configuration not stated)	FXN GAA850 act 16 | GAA30 FXN cntr 33 | FXN GAA850 conf 11
CN1CCN(c2ccc3c(c2)S(=O)(=O)c2ccccc2C3=O)CC1	FXN GAA850 act 8.8 | GAA30 FXN cntr 97 | FXN GAA850 conf 35
c1cncc(C2CCCCN2)c1 (configuration not stated)	none
O=C(COC(=O)c1cc(Br)cc(Br)c1O)NC12CC3CC(CC(C3)C1)C2	none (no result: APJ ag, CCR6 antag, APJ antag)
CCCCCP(=O)(O)c1ccccc1	none
O=[N+]([O-])c1ccc(Cl)c([N+](=O)[O-])c1	FXN GAA850 act 8.0 | GAA30 FXN cntr 38 | FXN GAA850 conf 78
CNc1ccc2oc(C[C@H]3O[C@@]4(CC[C@H]3C)O[C@H]([C@H](C)C(=O)c3ccc[nH]3)[C@H](C)C[C@H]4C)nc2c1C(=O)O	CCR6 antag 55, CXCR6 block 75, APJ antag 65 | APJ antag conf 61 | CXCR6 antag conf 69

Bioassay records: PubChem BioAssay, several laboratories
